The source made the active and inactive calls. The rule behind the calls is not given here.

The subject of series [1] is Salmonella typhimurium. Description: Antimicrobial activity against Salmonella enterica Typhimurium 14028 infected in RAW 264.7 cells assessed as inhibition of bacterial replication at 100 nM treated 30 mins before infection measured after 2 to 16 hrs postinfection by flow cytometry. The note with it: Salmonella enterica subsp. enterica serovar Typhimurium. Format: functional, organism-based. A general note: Flow cytometry measures light scatter and fluorescence of single cells or particles in a stream.

For series [2], the system named is Salmonella typhimurium. Description: Bactericidal activity against Salmonella enterica Typhimurium 14028 infected in RAW 264.7 cells assessed as decrease in bacterial growth yield at 100 nM after 16 hrs postinfection by flow cytometry in presence of 10 ug/ml of intracellular replication inhibitor tetracycline. Format: functional, organism-based. As to conditions: Salmonella enterica subsp. enterica serovar Typhimurium.

Series [3] concerns Salmonella typhimurium. Nature of the series: Antimicrobial activity against Salmonella enterica Typhimurium 14028 infected in RAW 264.7 cells assessed as […] nitric oxide production in infected cells at 100 nM. In kind it is functional, organism-based. The note with it: Salmonella enterica subsp. enterica serovar Typhimurium. The method, boiled down:
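Nonactivated RAW264.7 cells infected with opsonized (10% preimmune BALB/c serum, 30 min, 37°C) noninvasive-grown S. Typhimurium 14028 at MOI 10; cells pretreated 30 min before infection, then fresh medium. 1 h infection, 45 min gentamicin 50 μg/ml, then 10 μg/ml maintenance. NO measured as nitrite in medium by Griess reagent, OD 525 nm against sodium nitrite standards.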

The test system of series [4] is RAW264.7. Description: Induction of apoptosis in mouse RAW264.7 cells assessed as early apoptotic cells at 100 nM after 16 hrs using annexin V-propidium iodide staining by flow cytometry. As to conditions: raw264.7, 16 h, 0.1 µM. In kind it is cell-based. In a few lines: (§1)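 RAW264.7 cells cultured with compound for 16 h, DMSO as control. Cells stained with annexin V-FITC plus propidium iodide and analysed by flow cytometry. Populations given as percentages of all cells counted, with standard deviations.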

Series [5] has as its system RAW264.7. Description: Induction of apoptosis in mouse RAW264.7 cells assessed as late apoptotic cells at 100 nM after 16 hrs using annexin V-propidium iodide staining by flow cytometry. In kind it is cell-based. As to conditions: raw264.7, 16 h, 0.1 µM. In a few lines: as §1
Series [6] concerns RAW264.7. Description: Induction of apoptosis in mouse RAW264.7 cells assessed as necrotic cells at 100 nM after 16 hrs using annexin V-propidium iodide staining by flow cytometry. Format: cell-based. As to conditions: raw264.7, 16 h, 0.1 µM. The method, boiled down:
as §1

Series [7] has as its system RAW264.7. Description: Cytotoxicity against mouse RAW264.7 cells at 100 nM by LDH release assay. As to conditions: raw264.7, 0.1 µM. In kind it is cell-based. In a few lines: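 RAW264.7 cells cultured with compound for 16 h. LDH released into the culture medium measured chromogenically with a cytotoxicity detection kit. Triplicates, repeated at least twice; paired t test.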
In general terms: LDH in the medium is a marker of cell lysis.

In series [8] the test system is RAW264.7. Description: Cytotoxicity against mouse RAW264.7 cells assessed as change vacuolar pH at 200 uM using acridine orange stain by fluorescent microscope. In kind it is cell-based. The note with it: raw264.7, 200 µM. In a few lines:
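RAW264.7 cells treated with compound, then stained with acridine orange, whose fluorescence shifts upon protonation. Intravacuolar orange staining scored by fluorescence microscopy as acidified vacuoles.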

Series [9] deals with Salmonella typhimurium. Nature of the series: Bacteriostatic activity against Salmonella enterica Typhimurium 14028 infected in RAW 264.7 cells assessed as decrease in bacterial growth yield at 200 uM after 16 hrs postinfection by flow cytometry. Format: functional, organism-based. The note with it: Salmonella enterica subsp. enterica serovar Typhimurium.
The subject of series [10] is Salmonella typhimurium. Description: bacteriostatic activity against Salmonella enterica Typhimurium 14028 infected in RAW 264.7 cells assessed as decrease intracellular bacteria at 200 uM after 16 hrs postinfection by GFP-based fluorescent reduction assay. In kind it is functional, organism-based. As to conditions: Salmonella enterica subsp. enterica serovar Typhimurium.

In series [11] the test system is Salmonella typhimurium. Description: Antimicrobial activity against Salmonella enterica Typhimurium 14028 infected in RAW 264.7 cells assessed as decrease in bacterial growth yield at 200 uM after 16 hrs postinfection by flow cytometry in presence of 10 ug/ml of intracellular replication inhibitor tetracycline. In kind it is functional, organism-based. The note with it: Salmonella enterica subsp. enterica serovar Typhimurium.

The test system of series [12] is Salmonella typhimurium. Description: Antimicrobial activity against Salmonella enterica Typhimurium 14028 infected in RAW 264.7 cells assessed as growth inhibition at 200 uM treated 4 hr postinfection measured after 16 hrs of postinfection by flow cytometry. In kind it is functional, organism-based. The note with it: Salmonella enterica subsp. enterica serovar Typhimurium.

Series [13] relates to Salmonella typhimurium. Nature of the series: Antimicrobial activity against Salmonella enterica Typhimurium 14028 infected in RAW 264.7 cells assessed as growth inhibition at 200 uM treated 6 hr postinfection measured after 16 hrs of postinfection by flow cytometry. In kind it is functional, organism-based. The note with it: Salmonella enterica subsp. enterica serovar Typhimurium.

Series [14] relates to Salmonella typhimurium. Nature of the series: Antimicrobial activity against Salmonella enterica Typhimurium 14028 infected in RAW 264.7 cells assessed as growth inhibition at 200 uM treated 3 hr before infection measured after 16 hrs of postinfection by flow cytometry. Format: functional, organism-based. As to conditions: Salmonella enterica subsp. enterica serovar Typhimurium.

The test system of series [15] is Salmonella typhimurium. Nature of the series: Antimicrobial activity against sifA gene-deficient Salmonella enterica Typhimurium 14028 infected in RAW 264.7 cells assessed as growth inhibition at 200 uM after 2 to 16 hrs postinfection by flow cytometry relative to untreated control. As to conditions: Salmonella enterica subsp. enterica serovar Typhimurium. In kind it is functional, organism-based.

For series [16], the system named is Salmonella typhimurium. Description: Antimicrobial activity against ssaV gene-deficient Salmonella enterica Typhimurium 14028 infected in RAW 264.7 cells assessed as growth inhibition at 200 uM after 2 to 16 hrs postinfection by flow cytometry relative to untreated control. As to conditions: Salmonella enterica subsp. enterica serovar Typhimurium. In kind it is functional, organism-based.

Series [17] deals with Salmonella typhimurium. Nature of the series: Antimicrobial activity against sseG gene-deficient Salmonella enterica Typhimurium 14028 infected in RAW 264.7 cells assessed as growth inhibition at 200 uM after 2 to 16 hrs postinfection by flow cytometry relative to untreated control. Format: functional, Salmonella enterica subsp. enterica serovar Typhimurium.
Series [18] relates to Salmonella typhimurium. Description: Antimicrobial activity against Salmonella enterica Typhimurium 14028 infected in RAW 264.7 cells assessed as inhibition of inducible nitric oxide synthase expression in infected cells at 200 uM by Immunoblotting relative to untreated control. As to conditions: Salmonella enterica subsp. enterica serovar Typhimurium. In kind it is functional, organism-based. In general terms: A western blot detects proteins with antibodies after separation by electrophoresis.

In series [19] the test system is Salmonella typhimurium. Description: Antimicrobial activity against Salmonella enterica Typhimurium 14028 infected in RAW 264.7 cells assessed as decrease in TNF-alpha secretion from infected cells at 200 Um after 16 hrs postinfection by ELISA relative to untreated control. Format: functional, organism-based. As to conditions: Salmonella enterica subsp. enterica serovar Typhimurium.

The test system of series [20] is Salmonella typhimurium. Nature of the series: Antimicrobial activity against Salmonella enterica Typhimurium 14028 infected in RAW 264.7 cells assessed as decrease in IL-6 secretion from infected cells at 200 uM after 16 hrs postinfection by ELISA relative to untreated control. In kind it is functional, organism-based. The note with it: Salmonella enterica subsp. enterica serovar Typhimurium.

For series [21], the system named is Salmonella typhimurium. Nature of the series: Antimicrobial activity against Salmonella enterica Typhimurium 14028 infected in RAW 264.7 cells assessed as delayed degradation of IkappaB-alpha in infected cells at 200 uM after 20 mins postinfection by Immunoblotting relative to untreated control. In kind it is functional, organism-based. The note with it: Salmonella enterica subsp. enterica serovar Typhimurium.

The test system of series [22] is Salmonella typhimurium. Description: Antimicrobial activity against Salmonella enterica Typhimurium 14028 infected in RAW 264.7 cells assessed as delayed degradation of IkappaB-alpha in infected cells at 200 uM after 40 mins postinfection by Immunoblotting relative to untreated control. Format: functional, organism-based. As to conditions: Salmonella enterica subsp. enterica serovar Typhimurium.

Series [23] deals with RAW264.7. Description: Induction of apoptosis in mouse RAW264.7 cells assessed as early apoptotic cells at 200 uM after 16 hrs using annexin V-propidium iodide staining by flow cytometry. In kind it is cell-based. As to conditions: raw264.7, 16 h. The method, boiled down:
(§2)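 RAW264.7 cells kept 16 h with or without compound in DMSO. Cells stained with annexin V-FITC plus propidium iodide and analysed by flow cytometry. Populations given as percent of all cells counted, with standard deviations.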

For series [24], the system named is RAW264.7. Description: Induction of apoptosis in mouse RAW264.7 cells assessed as late apoptotic cells at 200 uM after 16 hrs using annexin V-propidium iodide staining by flow cytometry. In kind it is cell-based. As to conditions: raw264.7, 16 h. The method, boiled down: as §2
Series [25] has as its system RAW264.7. Description: Induction of apoptosis in mouse RAW264.7 cells assessed as necrotic cells at 200 uM after 16 hrs using annexin V-propidium iodide staining by flow cytometry. In kind it is cell-based. The note with it: raw264.7, 16 h. The method, boiled down:
as §2

Series [26] deals with RAW264.7. Description: Cytotoxicity against mouse RAW264.7 cells at 200 uM by LDH release assay. Format: cell-based. As to conditions: raw264.7, 200 µM.
Series [27] has as its system Salmonella typhimurium. Nature of the series: Antimicrobial activity against Salmonella enterica Typhimurium 14028 infected in RAW 264.7 cells assessed as decrease in segregation of plasmid at 200 uM. The note with it: Salmonella enterica subsp. enterica serovar Typhimurium. In kind it is functional, organism-based.
Series [28] deals with Salmonella typhimurium. Nature of the series: Antimicrobial activity against sseF gene-deficient Salmonella enterica Typhimurium 14028 infected in RAW 264.7 cells assessed as growth inhibition at 200 uM after 2 to 16 hrs postinfection by viable counting relative to untreated control.

Take `CO/C1=C\C(C)=C\[C@@H](C)[C@@H](O)[C@@H](C)C/C(C)=C/C=C/[C@H](OC)[C@@H]([C@@H](C)[C@@H](O)[C@H](C)[C@@]2(O)C[C@@H](O)[C@H](C)[C@@H](C(C)C)O2)OC1=O` [BAFILOMYCIN A1]: the outcome with Salmonella typhimurium [1], in the series on Salmonella typhimurium [2] and with Salmonella typhimurium [3] was Active. Further, the Activity is 29.2% with RAW264.7 [4]; 31.5% in the series with RAW264.7 [5]; 0.4% in the series on RAW264.7 [6]; “Toxic” in the series with RAW264.7 [7]; “Toxic” in the series with RAW264.7 [8].
In the case of `COc1ccc2[nH]c([S+]([O-])Cc3ncc(C)c(OC)c3C)nc2c1` (stereo not drawn) [OMEPRAZOLE], the result in the series with Salmonella typhimurium [9], in the series on Salmonella typhimurium [10], in the series with Salmonella typhimurium [12], with Salmonella typhimurium [13], with Salmonella typhimurium [14] and with Salmonella typhimurium [27] was Active. Further, the outcome with Salmonella typhimurium [11], in the series on Salmonella typhimurium [15], with Salmonella typhimurium [16], with Salmonella typhimurium [18], in the series with Salmonella typhimurium [19] and with Salmonella typhimurium [20] was inactive. Besides, the result in the series with Salmonella typhimurium [21] and with Salmonella typhimurium [22] was inactive. For the same compound, the “fold change (FC)” value in the series on Salmonella typhimurium [17] and with Salmonella typhimurium [28] was 2 each time. Further, the Activity in the series on RAW264.7 [23] was 25.3%; in the series with RAW264.7 [24] it was 15.8%; with RAW264.7 [25] it was 0.1%; in the series with RAW264.7 [26], “Non-toxic”.

The values are drawn from ChEMBL document CHEMBL1649444, “Omeprazole antagonizes virulence and inflammation in Salmonella enterica-infected RAW264.7 cells” (Antimicrob Agents Chemother, 2009).
